In ChEMBL document CHEMBL1138009, “3-[3-Fluoro-5-(5-pyridin-2-yl-2H-tetrazol-2-yl)phenyl]-4-methylpyridine: a highly potent and orally bioavailable metabotropic glutamate subtype 5 (mGlu5) receptor antagonist” (Bioorg Med Chem Lett, 2004):

Assays:
[1] = molecular target: T1, Metabotropic glutamate receptor 5 (Rattus norvegicus, UniProt P31424); test: Antagonistic activity against Metabotropic glutamate receptor 5 in [Ca2+] flux assay using glutamate (10 uM) as agonist; type: functional
Method in brief: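 Cell-based high-throughput functional assay; glutamate 10 μM as agonist; antagonism read as change in cytosolic Ca2+ by fluorescence detection; n = 2–4, SD ≈ ±25%.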

[2] = molecular target: T1, Metabotropic glutamate receptor 5; test: Binding affinity towards Metabotropic glutamate receptor was determined by displacing [3H]3-methoxy-5-(pyridin-2-ylethynyl)pyridine from rat cortical membranes
Method in brief: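 Radioligand displacement of [3H]-3-methoxy-5-(pyridin-2-ylethynyl)pyridine from rat cortical membranes by test compounds; n = 2–4, SD ≈ ±25%.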

[3] = molecular target: Metabotropic glutamate receptor 5 (Rattus norvegicus) (UniProt P31424); test: Effective dose against rat Metabotropic glutamate receptor 5 occupancy after i.p. dosing at 10 mg/kg of 50% PEG400/H 20; type: functional, organism-based; set-up: dose 10 mg/kg
Chain of Metabotropic glutamate receptor 5 (Rattus norvegicus) (P31424 21-1203 limits assumed): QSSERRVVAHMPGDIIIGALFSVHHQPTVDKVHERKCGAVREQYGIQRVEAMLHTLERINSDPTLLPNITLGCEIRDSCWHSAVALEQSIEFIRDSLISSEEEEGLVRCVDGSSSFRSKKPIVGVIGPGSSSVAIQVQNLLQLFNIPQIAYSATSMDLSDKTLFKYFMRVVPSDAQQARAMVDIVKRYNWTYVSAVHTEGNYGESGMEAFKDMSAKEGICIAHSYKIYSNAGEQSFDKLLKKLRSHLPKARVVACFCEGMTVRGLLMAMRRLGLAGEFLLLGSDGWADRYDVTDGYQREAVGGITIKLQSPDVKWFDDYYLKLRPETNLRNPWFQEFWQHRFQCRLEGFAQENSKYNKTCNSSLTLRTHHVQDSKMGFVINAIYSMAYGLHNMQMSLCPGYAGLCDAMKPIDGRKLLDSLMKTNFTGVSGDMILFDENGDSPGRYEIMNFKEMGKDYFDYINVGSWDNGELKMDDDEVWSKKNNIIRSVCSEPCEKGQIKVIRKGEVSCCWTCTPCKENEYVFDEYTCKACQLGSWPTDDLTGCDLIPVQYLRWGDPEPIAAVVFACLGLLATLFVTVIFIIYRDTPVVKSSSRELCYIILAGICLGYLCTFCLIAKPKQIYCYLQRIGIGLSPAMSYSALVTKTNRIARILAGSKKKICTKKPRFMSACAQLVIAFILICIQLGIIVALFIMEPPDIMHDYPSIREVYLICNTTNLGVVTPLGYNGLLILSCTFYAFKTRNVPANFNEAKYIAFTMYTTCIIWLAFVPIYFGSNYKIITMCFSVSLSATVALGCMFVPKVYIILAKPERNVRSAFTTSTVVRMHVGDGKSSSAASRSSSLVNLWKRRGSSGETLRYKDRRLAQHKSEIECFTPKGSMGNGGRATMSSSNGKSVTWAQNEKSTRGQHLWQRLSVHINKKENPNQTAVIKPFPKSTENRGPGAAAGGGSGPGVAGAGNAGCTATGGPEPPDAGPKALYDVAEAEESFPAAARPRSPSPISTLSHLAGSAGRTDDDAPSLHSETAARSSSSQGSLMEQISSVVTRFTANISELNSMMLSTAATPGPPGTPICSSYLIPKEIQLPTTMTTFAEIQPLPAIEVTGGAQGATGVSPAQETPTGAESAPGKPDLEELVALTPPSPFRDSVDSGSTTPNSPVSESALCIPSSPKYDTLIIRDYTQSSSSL
Method in brief: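 Rat receptor occupancy: compound given 10 mg/kg intraperitoneally in 50% PEG 400/H2O, occupancy measured at 1 h; hippocampal and plasma levels also determined at 1 h.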

[4] = Maximum concentration i.v. dosing at 2 mg/kg of 50% PEG400/H 20, po dosing at 10 mg/kg; type: ADME, organism-based; settings: rat, in vivo
[5] = Half life i.v. dosing at 2 mg/kg of 50% PEG400/H 20, po dosing at 10 mg/kg; type: ADME, organism-based; settings: rat, in vivo
[6] = Plasma clearance i.v. dosing at 2 mg/kg of 50% PEG400/H 20, po dosing at 10 mg/kg; type: ADME, organism-based; settings: rat, iv, read-out: Clp
[7] = Oral bioavailability i.v. dosing at 2 mg/kg of 50% PEG400/H 20, po dosing at 10 mg/kg; type: ADME, organism-based; settings: rat, in vivo
[8] = Oral bioavailability after i.v. dosing at 2 mg/kg of 50% PEG400/H 20, po dosing at 10 mg/kg; type: ADME, organism-based; settings: rat, in vivo

T1 sequence (P31424 whole entry): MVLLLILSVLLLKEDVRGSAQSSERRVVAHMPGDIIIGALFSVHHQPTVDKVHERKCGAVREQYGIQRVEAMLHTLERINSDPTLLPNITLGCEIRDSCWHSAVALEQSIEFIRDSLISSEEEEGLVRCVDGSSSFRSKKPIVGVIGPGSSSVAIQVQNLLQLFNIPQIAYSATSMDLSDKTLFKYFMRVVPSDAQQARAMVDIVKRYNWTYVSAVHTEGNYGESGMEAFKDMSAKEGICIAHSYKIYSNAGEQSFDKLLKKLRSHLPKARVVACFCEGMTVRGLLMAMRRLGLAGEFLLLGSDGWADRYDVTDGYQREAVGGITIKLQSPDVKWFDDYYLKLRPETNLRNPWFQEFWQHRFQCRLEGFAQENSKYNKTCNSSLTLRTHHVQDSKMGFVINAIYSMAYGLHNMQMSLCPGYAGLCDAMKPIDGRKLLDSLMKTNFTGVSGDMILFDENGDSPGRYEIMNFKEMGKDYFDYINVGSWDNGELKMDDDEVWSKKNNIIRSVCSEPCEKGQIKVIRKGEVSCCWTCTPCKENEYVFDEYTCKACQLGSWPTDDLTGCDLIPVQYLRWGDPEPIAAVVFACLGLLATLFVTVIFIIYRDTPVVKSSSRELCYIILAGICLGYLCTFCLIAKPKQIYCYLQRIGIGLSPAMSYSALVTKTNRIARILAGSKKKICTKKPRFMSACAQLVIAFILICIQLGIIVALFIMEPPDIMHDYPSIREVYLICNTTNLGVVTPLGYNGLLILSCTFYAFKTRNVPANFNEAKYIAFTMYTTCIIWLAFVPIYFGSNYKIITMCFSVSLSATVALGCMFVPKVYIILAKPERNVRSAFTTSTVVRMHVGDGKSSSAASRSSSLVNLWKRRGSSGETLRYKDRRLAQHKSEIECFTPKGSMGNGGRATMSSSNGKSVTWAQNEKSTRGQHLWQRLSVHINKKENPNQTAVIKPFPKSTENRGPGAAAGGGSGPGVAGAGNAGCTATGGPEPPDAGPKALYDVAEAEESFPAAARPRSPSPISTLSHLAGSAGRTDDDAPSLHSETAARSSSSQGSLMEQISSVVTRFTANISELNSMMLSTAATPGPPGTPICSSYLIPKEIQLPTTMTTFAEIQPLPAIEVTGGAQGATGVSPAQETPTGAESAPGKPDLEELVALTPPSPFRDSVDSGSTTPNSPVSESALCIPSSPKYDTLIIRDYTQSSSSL

Structure (SMILES): Cc1ccncc1-c1cc(F)cc(-n2nnc(-c3ccccn3)n2)c1
- IC50 [1]: 5 nM
- Ki [2]: 2 nM
- Occupancy [3]: 95
- Cmax [4]: 900 nM
- half-life [5]: 1.6 h
- clearance [6]: 39 mL/min/kg
- bioavailability [7]: 12%

Structure (SMILES): Cc1cccnc1-c1cc(F)cc(-n2nnc(-c3ccccn3)n2)c1
- IC50 [1]: 31 nM
- Ki [2]: 24 nM

Structure (SMILES): Nc1ccccc1-c1cc(F)cc(-n2nnc(-c3ccccn3)n2)c1
- IC50 [1]: 8 nM
- Ki [2]: 7 nM

Structure (SMILES): Cc1ccc(-c2cc(F)cc(-n3nnc(-c4ccccn4)n3)c2)cc1
- IC50 [1]: > 3000 nM

Structure (SMILES): Fc1cc(-c2ccccc2)cc(-n2nnc(-c3ccccn3)n2)c1
- IC50 [1]: 247 nM
- Ki [2]: 53 nM

Structure (SMILES): N#Cc1ccccc1-c1cc(F)cc(-n2nnc(-c3ccccn3)n2)c1
- IC50 [1]: 6 nM
- Ki [2]: 4 nM

Structure (SMILES): Cc1ccc(-c2cc(F)cc(-n3nnc(-c4ccccn4)n3)c2)cn1
- IC50 [1]: 57 nM
- Ki [2]: 36 nM

Structure (SMILES): Cc1cnccc1-c1cc(F)cc(-n2nnc(-c3ccccn3)n2)c1
- IC50 [1]: 63 nM
- Ki [2]: 33 nM

Structure (SMILES): Cc1ncccc1-c1cc(F)cc(-n2nnc(-c3ccccn3)n2)c1
- IC50 [1]: 41 nM
- Ki [2]: 45 nM

Structure (SMILES): N#Cc1cc(F)cc(-n2nnc(-c3ccccn3)n2)c1
- IC50 [1]: 4 nM
- Ki [2]: 14 nM
- T1/2 [5]: 2.9 h
- clearance [6]: 17 mL/min/kg
- bioavailability [8]: 26%

Structure (SMILES): N#Cc1cccc(-c2cc(F)cc(-n3nnc(-c4ccccn4)n3)c2)c1
- IC50 [1]: 253 nM
- Ki [2]: 12 nM

Structure (SMILES): Nc1ccncc1-c1cc(F)cc(-n2nnc(-c3ccccn3)n2)c1
- IC50 [1]: 108 nM
- Ki [2]: 20 nM

Structure (SMILES): Fc1cc(-c2ccccn2)cc(-n2nnc(-c3ccccn3)n2)c1
- IC50 [1]: 39 nM
- Ki [2]: 95 nM

Structure (SMILES): Cc1cccc(-c2cc(F)cc(-n3nnc(-c4ccccn4)n3)c2)c1
- IC50 [1]: 1470 nM

Structure (SMILES): Fc1cc(-c2ccncc2)cc(-n2nnc(-c3ccccn3)n2)c1
- IC50 [1]: 956 nM
- Ki [2]: 575 nM

Structure (SMILES): Fc1cc(-c2cccnc2)cc(-n2nnc(-c3ccccn3)n2)c1
- IC50 [1]: 12 nM
- Ki [2]: 37 nM

Structure (SMILES): Cc1ccccc1-c1cc(F)cc(-n2nnc(-c3ccccn3)n2)c1
- IC50 [1]: 120 nM
- Ki [2]: 23 nM

Structure (SMILES): Nc1cccnc1-c1cc(F)cc(-n2nnc(-c3ccccn3)n2)c1
- IC50 [1]: 19 nM
- Ki [2]: 31 nM

Structure (SMILES): Cc1cncc(-c2cc(F)cc(-n3nnc(-c4ccccn4)n3)c2)c1
- IC50 [1]: 499 nM
- Ki [2]: 272 nM
